Values after ≈ are worked out from the molar mass of the structure shown.
How the values were obtained:
Assay type in all cases: functional
Aspergillus niger = assay: Antimicrobial activity against Aspergillus niger CGMCC 3.316 after 48 hrs by modified microdilution method; settings: CGMCC 3.316, 48 h
Procedure, shortened: (§1)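 Fungal MIC by modified microdilution. Twofold serial dilutions of compound in 20% DMSO were combined with an equal volume of inoculum in PD broth (~10^5 CFU/ml). Ketoconazole was the positive control and 20% DMSO the negative control. Plates were incubated 48 h at 28 °C and inspected for growth. MIC is the lowest concentration without visible growth.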

Pseudomonas fluorescens = assay: Antimicrobial activity against Pseudomonas fluorescens CGMCC 1.1828 after 24 hrs by modified microdilution method; settings: CGMCC 1.1828, 24 h
Procedure, shortened: (§2)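 Broth microdilution. Compounds were dissolved in 20% DMSO and serially diluted twofold, then mixed with an equal volume of bacteria in Martin's broth (~10^5 CFU/ml). Amikacin sulfate was the positive control and 20% DMSO the negative control. Wells were incubated at 37 °C for 24 h and scored visually for growth. MIC is the lowest concentration inhibiting growth.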

Staphylococcus aureus = assay: Antimicrobial activity against Staphylococcus aureus CGMCC 1.1361 after 24 hrs by modified microdilution method; settings: CGMCC 1.1361, 24 h; procedure, shortened: as §2
Bacillus subtilis = assay: Antimicrobial activity against Bacillus subtilis CGMCC 1.1162 after 24 hrs by modified microdilution method; settings: CGMCC 1.1162, 24 h; procedure, shortened: as §2
Candida albicans = assay: Antimicrobial activity against Candida albicans CGMCC 2.2086 after 48 hrs by modified microdilution method; settings: CGMCC 2.2086, 48 h; procedure, shortened: as §1
Escherichia coli = assay: Antimicrobial activity against Escherichia coli CGMCC 1.1571 after 24 hrs by modified microdilution method; settings: CGMCC 1.1571, 24 h; procedure, shortened: as §2
Trichophyton rubrum = assay: Antimicrobial activity against Trichophyton rubrum ATCC 10218 after 48 hrs by modified microdilution method; settings: ATCC 10218, 48 h; procedure, shortened: as §1

Row | Compound | MIC (Aspergillus niger) | MIC (Pseudomonas fluorescens) | MIC (Staphylococcus aureus) | MIC (Bacillus subtilis) | MIC (Candida albicans) | MIC (Escherichia coli) | MIC (Trichophyton rubrum)
1 | COC(=O)[C@]1(C)CCC[C@]2(C)c3ccc(C(C)C)cc3-c3[nH]c4ccccc4c3[C@@H]12 | > 100 mg/L | 62.5 mg/L (≈ 156 µM) | 62.5 mg/L (≈ 156 µM) | 31.2 mg/L (≈ 77.7 µM) | > 100 mg/L | > 100 mg/L | > 100 mg/L
2 | COC(=O)[C@]1(C)CCC[C@]2(C)c3ccc(C(C)C)cc3-c3[nH]c4ccc(C)cc4c3[C@@H]12 | > 100 mg/L | 31.2 mg/L (≈ 75.1 µM) | 62.5 mg/L (≈ 150 µM) | 31.2 mg/L (≈ 75.1 µM) | > 100 mg/L | > 100 mg/L | 62.5 mg/L (≈ 150 µM)
3 | COC(=O)[C@]1(C)CCC[C@]2(C)c3ccc(C(C)C)cc3-c3[nH]c4c(C)cccc4c3[C@@H]12 | > 100 mg/L | > 100 mg/L | > 100 mg/L | > 100 mg/L | > 100 mg/L | > 100 mg/L | > 100 mg/L
4 | COC(=O)[C@]1(C)CCC[C@]2(C)c3ccc(C(C)C)cc3-c3[nH]c4ccc(F)cc4c3[C@@H]12 | > 100 mg/L | 7.8 mg/L (≈ 18.6 µM) | 3.9 mg/L (≈ 9.3 µM) | 1.9 mg/L (≈ 4.53 µM) | 62.5 mg/L (≈ 149 µM) | 15.6 mg/L (≈ 37.2 µM) | > 100 mg/L
5 | COC(=O)[C@]1(C)CCC[C@]2(C)c3ccc(C(C)C)cc3-c3[nH]c4c(F)cccc4c3[C@@H]12 | 62.5 mg/L (≈ 149 µM) | 15.6 mg/L (≈ 37.2 µM) | 31.2 mg/L (≈ 74.4 µM) | 7.8 mg/L (≈ 18.6 µM) | 31.2 mg/L (≈ 74.4 µM) | 31.2 mg/L (≈ 74.4 µM) | 62.5 mg/L (≈ 149 µM)
6 | COC(=O)[C@]1(C)CCC[C@]2(C)c3ccc(C(C)C)cc3-c3[nH]c4ccc(Cl)cc4c3[C@@H]12 | > 100 mg/L | 31.2 mg/L (≈ 71.6 µM) | 3.9 mg/L (≈ 8.95 µM) | 3.9 mg/L (≈ 8.95 µM) | > 100 mg/L | 15.6 mg/L (≈ 35.8 µM) | > 100 mg/L
7 | COC(=O)[C@]1(C)CCC[C@]2(C)c3ccc(C(C)C)cc3-c3[nH]c4c(Cl)cccc4c3[C@@H]12 | > 100 mg/L | > 100 mg/L | 31.2 mg/L (≈ 71.6 µM) | 31.2 mg/L (≈ 71.6 µM) | > 100 mg/L | > 100 mg/L | > 100 mg/L
8 | COC(=O)[C@]1(C)CCC[C@]2(C)c3ccc(C(C)C)cc3-c3[nH]c4ccc(Br)cc4c3[C@@H]12 | > 100 mg/L | 15.6 mg/L (≈ 32.5 µM) | 31.2 mg/L (≈ 64.9 µM) | 15.6 mg/L (≈ 32.5 µM) | > 100 mg/L | 31.2 mg/L (≈ 64.9 µM) | > 100 mg/L
9 | COC(=O)[C@]1(C)CCC[C@]2(C)c3ccc(C(C)C)cc3-c3[nH]c4c(Br)cccc4c3[C@@H]12 | > 100 mg/L | 62.5 mg/L (≈ 130 µM) | > 100 mg/L | 62.5 mg/L (≈ 130 µM) | > 100 mg/L | > 100 mg/L | > 100 mg/L
10 | COC(=O)[C@]1(C)CCC[C@]2(C)c3ccc(C(C)C)cc3-c3[nH]c4ccc(OC)cc4c3[C@@H]12 | > 100 mg/L | > 100 mg/L | 31.2 mg/L (≈ 72.3 µM) | 62.5 mg/L (≈ 145 µM) | 62.5 mg/L (≈ 145 µM) | > 100 mg/L | > 100 mg/L
11 | COC(=O)[C@]1(C)CCC[C@]2(C)c3ccc(C(C)C)cc3-c3[nH]c4c(OC)cccc4c3[C@@H]12 | > 100 mg/L | > 100 mg/L | 62.5 mg/L (≈ 145 µM) | > 100 mg/L | > 100 mg/L | > 100 mg/L | > 100 mg/L
12 | CCOc1ccc2[nH]c3c(c2c1)[C@H]1[C@](C)(C(=O)OC)CCC[C@]1(C)c1ccc(C(C)C)cc1-3 | > 100 mg/L | 31.2 mg/L (≈ 70 µM) | > 100 mg/L | 62.5 mg/L (≈ 140 µM) | 62.5 mg/L (≈ 140 µM) | 62.5 mg/L (≈ 140 µM) | 62.5 mg/L (≈ 140 µM)
13 | COC(=O)[C@]1(C)CCC[C@]2(C)c3ccc(C(C)C)cc3-c3[nH]c4ccc([N+](=O)[O-])cc4c3[C@@H]12 | > 100 mg/L | 15.6 mg/L (≈ 34.9 µM) | 7.8 mg/L (≈ 17.5 µM) | 7.8 mg/L (≈ 17.5 µM) | 31.2 mg/L (≈ 69.9 µM) | 15.6 mg/L (≈ 34.9 µM) | 62.5 mg/L (≈ 140 µM)
14 | COC(=O)[C@]1(C)CCC[C@]2(C)c3ccc(C(C)C)cc3C(=O)C[C@@H]12 | > 100 mg/L | 62.5 mg/L (≈ 190 µM) | 31.2 mg/L (≈ 95 µM) | 31.2 mg/L (≈ 95 µM) | > 100 mg/L | > 100 mg/L | > 100 mg/L
15 | NCC[C@H](O)C(=O)N[C@@H]1C[C@H](N)[C@@H](O[C@H]2O[C@H](CN)[C@@H](O)[C@H](O)[C@H]2O)[C@H](O)[C@H]1O[C@H]1O[C@H](CO)[C@@H](O)[C@H](N)[C@H]1O [AMIKACIN] | – | 0.9 mg/L (≈ 1.54 µM) | 0.9 mg/L (≈ 1.54 µM) | 0.9 mg/L (≈ 1.54 µM) | – | 1.9 mg/L (≈ 3.24 µM) | –
16 | CC(=O)N1CCN(c2ccc(OCC3COC(Cn4ccnc4)(c4ccc(Cl)cc4Cl)O3)cc2)CC1 (configuration not stated) [KETOCONAZOLE] | 7.8 mg/L (≈ 14.7 µM) | – | – | – | 3.9 mg/L (≈ 7.34 µM) | – | 3.9 mg/L (≈ 7.34 µM)
17 | COC(=O)[C@]1(C)CCC[C@]2(C)c3ccc(C(C)C)cc3CC[C@@H]12 [METHYL DEHYDROABIETATE] | > 100 mg/L | > 100 mg/L | 62.5 mg/L (≈ 199 µM) | > 100 mg/L | > 100 mg/L | > 100 mg/L | > 100 mg/L

— ChEMBL document CHEMBL1250495, “Synthesis and antimicrobial activities of novel 1H-dibenzo[a,c]carbazoles from dehydroabietic acid” (2010)
